Here are results for ten compounds from ChEMBL document CHEMBL4152217, “Quinonoid compounds via reactions of lawsone and 2-aminonaphthoquinone with α-bromonitroalkenes and nitroallylic acetates: Structural diversity by C-ring modification and cytotoxic evaluation against cancer cells” (Eur J Med Chem, 2018).

Where only a bound is given, the exact number is not on record here.

For one series, the system named is SF-295. In words: Cytotoxicity against human SF295 cells assessed as reduction in cell viability after 72 hrs by MTT assay. The following applies: SF-295, 72 h. (In general: Tetrazolium assays rely on reduction of a dye to a coloured formazan, in cell work by metabolically active cells.)
In series [1] the test system is HCT-116. In words: Induction of DNA damage in human HCT116 cells assessed as DNA damage index at 5 uM after 24 hrs by ethidium bromide staing based flurescence microscopic analysis (8.3 +/- 0.88). Type of series: functional.
The test system of another series is PC-3. Nature of the series: Cytotoxicity against human PC3 cells assessed as reduction in cell viability after 72 hrs by MTT assay. Type of series: functional, cell-based. As to conditions: PC-3, 72 h. Summed up: (§1)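 MTT viability assay. Cancer lines grown in RPMI 1640 and L929 fibroblasts in DMEM, each with 10% FBS, 2 mM glutamine, penicillin/streptomycin, 37 °C, 5% CO2. PBMC were taken from healthy donors by density-gradient centrifugation, kept in RPMI with 20% FBS and stimulated with 2% phytohemagglutinin. Cells were exposed 72 h (0.01–27.32 µM). MTT 0.5 mg/mL for 3 h, absorbance read at 550 nm. IC50 with 95% CI from nonlinear regression; triplicate, ≥3 independent experiments.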

The test system of series [2] is HCT-116. Nature of the series: Induction in oxidative stress in human HCT116 cells assessed as nitrite level at 10 uM after 24 hrs by Griess reagent based assay. Type of series: functional. Summed up:
(§2)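 HCT-116 cells were treated 24 h. Culture supernatant was mixed 1:1 with Griess reagent (sulfanilamide/N-(1-naphthyl)ethylenediamine in H3PO4) for 10 min at room temperature, and absorbance read at 560 nm. Nitrate/nitrite was quantified against a NaNO2 standard curve (0.75–100 µM). Vehicle was the negative control and H2O2 10 µM the positive control; three independent experiments, mean ± S.E.M.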
Background: The Griess reaction detects nitrite, a stable product of nitric oxide.

Series [3] relates to HCT-116. Nature of the series: Induction in oxidative stress in human HCT116 cells assessed as nitrite level at 5 uM after 24 hrs by Griess reagent based assay. Type of series: functional. The procedure, abridged: as §2
Another series deals with MX1. Nature of the series: Cytotoxicity against human MX1 cells assessed as reduction in cell viability after 72 hrs by MTT assay. As to conditions: MX1, 72 h.
Series [4] deals with HCT-116. Nature of the series: Induction of DNA damage in human HCT116 cells assessed as DNA damage index at 10 uM after 24 hrs by ethidium bromide staing based flurescence microscopic analysis (8.3 +/- 0.88). Type of series: functional.
For series [5], the system named is HCT-116. In words: Cytotoxicity against human HCT116 cells assessed as reduction in cell viability after 72 hrs by MTT assay. Type of series: functional, cell-based. As to conditions: HCT-116, 72 h. Summed up:
as §1

Another series has as its system PBMC. In words: Cytotoxicity against human PBMC cells assessed as reduction in cell viability after 72 hrs by MTT assay.
The next series deals with Jurkat. Nature of the series: Cytotoxicity against human Jurkat cell viability after 72 hrs by MTT assay.
The next series relates to HL-60. Nature of the series: Cytotoxicity against human HL60 cells assessed as reduction in cell viability after 72 hrs by MTT assay. Type of series: functional, cell-based. The following applies: HL-60, 72 h. The procedure, abridged: as §1
Series [6] deals with HCT-116. Nature of the series: Induction in oxidative stress in human HCT116 cells assessed as increase in nitrite level after 24 hrs by Griess reagent based assay. Type of series: functional, cell-based. Summed up: as §2
The subject of a further series is NCI-H460. Nature of the series: Cytotoxicity against human NCI-H460 cells assessed as reduction in cell viability after 72 hrs by MTT assay. The following applies: NCI-H460, 72 h.
Another series has as its system OVCAR-8. Nature of the series: Cytotoxicity against human OVCAR8 cells assessed as reduction in cell viability after 72 hrs by MTT assay. The following applies: OVCAR-8, 72 h.
Another series concerns L929. In words: Cytotoxicity against mouse L929 cells assessed as reduction in cell viability after 72 hrs by MTT assay. Type of series: cell-based. As to conditions: L929, 72 h. The procedure, abridged:
as §1

Series [7] can be described thus: Selectivity index, ratio of IC50 for human PBMC cells to IC50 for human NCI-H460 cells. As to conditions: PBMC cells versus NCI-H460 cells. Type of series: toxicity.

One may read the IC50 as the concentration that inhibits the measured activity by half. As to `O=C1c2ccccc2C(=O)c2c(-c3cccc4c3OCO4)coc21`, the concentration for half-maximal inhibition (IC50) in the series on SF-295 is 3.71 µM; in the series on PC-3, 2.54 µM; in the series on MX1, 2.92 µM; with HCT-116 [5], 2.76 µM; with PBMC it was > 15.7 µM; with Jurkat, 2.04 µM. For the same compound, the IC50 was 2.23 µM with HL-60, 3.61 µM in the series with NCI-H460, 3.08 µM in the series with OVCAR-8 and > 15.7 µM in the series on L929. Moreover, the Activity_index in the series on HCT-116 [1] turned out to be 42.88; with HCT-116 [4], 82.77. Further, the values for the Activity with HCT-116 [2], in the series on HCT-116 [3] and in the series with HCT-116 [6] were 8.33 µM, 5.33 µM and “Dose-dependent effect”, respectively.

`O=C1c2ccccc2C(=O)c2c(-c3ccccc3[N+](=O)[O-])coc21`: the IC50 is 2.94 µM in the series with SF-295; 1.59 µM in the series with PC-3; 2.85 µM with MX1; 1.28 µM in the series with HCT-116 [5]; > 15.7 µM with PBMC; 1.47 µM with Jurkat. Also, the IC50 in the series with HL-60 was 1.66 µM; in the series with NCI-H460 it was 2.53 µM; in the series with OVCAR-8, 2.25 µM; in the series on L929 it was > 15.7 µM.

For `O=C1c2ccccc2C(=O)c2c(-c3ccc(F)cc3)coc21`, the IC50 was 6.33 µM in the series on SF-295; 3.97 µM in the series on PC-3; 5.2 µM in the series on MX1; 6.02 µM in the series with HCT-116 [5]; > 17.1 µM in the series with PBMC; 3.45 µM in the series with Jurkat. For the same compound, the IC50 in the series with HL-60 was 3.28 µM; in the series on NCI-H460 it was 4.34 µM; with OVCAR-8, 5.43 µM; with L929, 13.6 µM.

With `O=C1c2ccccc2C(=O)c2c(-c3cccs3)coc21`, the IC50 in the series with SF-295 was 4.96 µM; in the series on PC-3, 4.85 µM; with MX1, 4.92 µM; in the series on HCT-116 [5] it was 5.17 µM; in the series on PBMC, > 17.9 µM; in the series with Jurkat, 4.21 µM. In addition, the IC50 in the series with HL-60 was 3.28 µM; with NCI-H460, 5.67 µM; in the series with OVCAR-8, 5.39 µM; with L929 it was > 17.9 µM.

Turning to `CSc1ccc(-c2coc3c2C(=O)c2ccccc2C3=O)cc1`, the IC50 with SF-295 was 3.43 µM; in the series with PC-3 it was 2.49 µM; in the series with MX1, 4.74 µM; in the series on HCT-116 [5], 6.03 µM; in the series with PBMC, > 15.6 µM; in the series on Jurkat it was 2.18 µM. Also, the IC50 was 3.09 µM with HL-60, 4.68 µM in the series with NCI-H460, 4.09 µM with OVCAR-8 and > 15.6 µM with L929.

As for `O=C1c2ccccc2C(=O)c2c(-c3cccc4ccccc34)coc21`, the 50% inhibitory concentration (IC50) is 4.44 µM in the series with SF-295; 1.82 µM in the series on PC-3; 3.3 µM in the series on MX1; 6.17 µM in the series with HCT-116 [5]; > 15.4 µM with PBMC; 2.09 µM in the series on Jurkat. Further, the 50% inhibitory concentration (IC50) with HL-60 worked out at 2.37 µM; with NCI-H460, 3.79 µM; with OVCAR-8 it was 3.88 µM; in the series with L929, 13 µM.

For `O=C1c2ccccc2C(=O)c2c(-c3ccc(Br)cc3)coc21`, the IC50 in the series with SF-295 is 3.49 µM; with PC-3, 2.61 µM; in the series on MX1 it was 3.23 µM; with HCT-116 [5] it was 5.39 µM; in the series with PBMC it was > 14.2 µM; with Jurkat, 2.78 µM. For the same compound, the IC50 with HL-60 was 2.64 µM; in the series on NCI-H460 it was 4.88 µM; in the series on OVCAR-8, 2.98 µM; in the series with L929 it was > 14.2 µM.

As for `COc1ccc(-c2coc3c2C(=O)c2ccccc2C3=O)cc1`, the concentration for half-maximal inhibition (IC50) with SF-295 was 4.99 µM; in the series with PC-3, 4.96 µM; in the series with MX1 it was 5.59 µM; in the series on HCT-116 [5] it was 5.78 µM; with PBMC it was > 16.4 µM; in the series on Jurkat it was 3.81 µM. Besides, the IC50 in the series with HL-60 was 4.31 µM; with NCI-H460, 6.34 µM; with OVCAR-8, 6.01 µM; in the series on L929, > 16.4 µM.

In the case of `COc1ccc(-c2coc3c2C(=O)c2ccccc2C3=O)cc1OC`, the half-inhibitory concentration (IC50) in the series on SF-295 is 3.74 µM; with PC-3, 3.89 µM; with MX1 it was 5.05 µM; with HCT-116 [5], 5.2 µM; in the series on PBMC it was > 15 µM; in the series with Jurkat it was 3.71 µM. The IC50 with HL-60 is 3.41 µM; with NCI-H460 it was 4.07 µM; in the series with OVCAR-8, 4.69 µM; in the series on L929, > 15 µM.

Turning to `COc1ccc(-n2cc(-c3ccc(Cl)cc3)c3c2C(=O)c2ccccc2C3=O)cc1`, the IC50 is 4.28 µM with SF-295; 8.66 µM in the series with PC-3; 8.88 µM in the series with HCT-116 [5]; > 12.1 µM in the series with PBMC; 3.15 µM in the series with HL-60; 3.81 µM in the series with NCI-H460. Further, in the series on L929, the IC50 was > 12.1 µM. Also, the selectivity ratio in [7] was > 3.1.
